Reference: ChEMBL document CHEMBL1136692, “Pharmacokinetic optimization of 3-amino-6-chloropyrazinone acetamide thrombin inhibitors. Implementation of P3 pyridine N-oxides to deliver an orally bioavailable series containing P1 N-benzylamides” (Bioorg Med Chem Lett, 2003)

Assays:
[1] = Maximum plasma concentration (Cmax) in dog at a dose of 1 mg/kg; type: ADME, organism-based, Canis lupus familiaris; parameters: dose 1 mg/kg
How it was run: (§1)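 Dog pharmacokinetics after oral dosing at 1 mg/kg, or at 0.7 or 0.5 mg/kg where footnoted. Cmax (µM) and oral half-life (h) from plasma levels.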

Homo sapiens [2] = species: Homo sapiens; assay: Concentration required to double the activated partial thromboplastin time (aPPT) in human plasma; type: functional, cell-free
How it was run: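 Anticoagulant assay in human plasma. The value is the concentration of inhibitor that doubles the activated partial thromboplastin time (2×aPTT).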

[3] = Partition coefficient (logP) of the compound; type: physicochemical; conditions: octanol/water
Homo sapiens [4] = species: Homo sapiens; assay: Human microsome stabilities are reported as the ratio of the % remaining after a 1 hr incubation versus the internal standard thrombin inhibitor; type: functional; parameters: unit not given here
[5] = t1/2 in dog; type: ADME, organism-based, Canis lupus familiaris; conditions: in vivo; how it was run: as §1
Prothrombin = Prothrombin (Homo sapiens, UniProt P00734); assay: Inhibitory activity against human thrombin
[6] = Half life period after intravenous administration in dog; type: ADME, organism-based, Canis lupus familiaris; conditions: in vivo
How it was run: (§2)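 Dog pharmacokinetics. Parameters are plasma clearance (mL/min/kg), volume of distribution (L/kg), iv half-life (h) and oral bioavailability F (%).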

[7] = Compound was tested for percent protein binding (PB) in dog; type: ADME, organism-based, Canis lupus familiaris; conditions: read-out: PB (converted)
How it was run: (§3)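 Plasma protein binding given as percent free drug, measured in dog plasma and in human plasma.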

[8] = Oral bioavailability in dog; type: ADME, organism-based, Canis lupus familiaris; conditions: in vivo; how it was run: as §2
[9] = Plasma clearance (pharmacokinetic parameter) in dog was determined; type: ADME, organism-based, Canis lupus familiaris; conditions: read-out: Clp; how it was run: as §2
[10] = Compound was tested for percent protein binding (PB) in human; type: ADME; conditions: read-out: PB (converted); how it was run: as §3
[11] = Vd in dog; type: ADME, organism-based, Canis lupus familiaris; conditions: in vivo; how it was run: as §2
[12] = Maximum plasma concentration (Cmax) in dog at a dose of […] mg/kg; type: ADME, organism-based, Canis lupus familiaris
[13] = Maximum plasma concentration (Cmax) in rhesus monkey(in vivo) at a dose of 5 mg/kg; type: ADME, organism-based; parameters: dose 5 mg/kg; conditions: cercopithecidae
How it was run: (§4)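 Maximum plasma concentration in rat (10 mg/kg) and in rhesus (5 mg/kg), each measured at the dose stated for its species.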

Rattus norvegicus [14] = assay: […] activated partial thromboplastin time(APPT) after intravenous administration in rat model of FeCl3-induced carotid thrombosis; type: functional
[15] = Half life period after intravenous administration (5 mg/kg) was determined in rhesus (in vivo); type: ADME, organism-based, Macaca mulatta; conditions: rhesus monkey
[16] = Plasma clearance (pharmacokinetic parameter) in dog (in vivo) at a dose of 1 mg/kg; type: ADME, organism-based, Canis lupus familiaris; parameters: dose 1 mg/kg; conditions: read-out: Clp
How it was run: (§5)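 Plasma clearance and volume of distribution determined at a species-specific dose: 1 mg/kg for dog, 10 mg/kg for rat, 5 mg/kg for rhesus.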

[17] = Vd (10 mg/kg) was determined in rat (in vivo); type: ADME, organism-based; how it was run: as §5
[18] = Vd (1 mg/kg) was determined in dog (in vivo); type: ADME, organism-based, Canis lupus familiaris; how it was run: as §5
[19] = Oral bioavailability (10 mg/kg) was determined in rat; type: ADME, organism-based; conditions: in vivo
[20] = Half life period after intravenous administration (1 mg/kg) was determined in dog (in vivo); type: ADME, organism-based, Canis lupus familiaris
[21] = Plasma clearance (pharmacokinetic parameter) in rat (in vivo) at a dose of 10 mg/kg; type: ADME, organism-based; parameters: dose 10 mg/kg; conditions: read-out: Clp; how it was run: as §5
[22] = Oral bioavailability (1 mg/kg) was determined in dog; conditions: in vivo
[23] = Maximum plasma concentration (Cmax) in dog (in vivo) at a dose of 1 mg/kg; type: ADME, organism-based, Canis lupus familiaris; parameters: dose 1 mg/kg; how it was run: as §1
[24] = Plasma clearance (pharmacokinetic parameter) in rhesus (in vivo) at a dose of 5 mg/kg; type: ADME, organism-based, Macaca mulatta; parameters: dose 5 mg/kg; conditions: rhesus monkey, read-out: Clp; how it was run: as §5
Rattus norvegicus [25] = assay: Thrombin time of occlusion after intravenous administration in rat model of FeCl3-induced carotid thrombosis; type: functional
Rattus norvegicus [26] = assay: Time of occlusion after intravenous administration in rat model of FeCl3-induced carotid thrombosis; type: functional
How it was run: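 Rat carotid artery thrombosis induced with FeCl3. Compound given iv as a continuous infusion (µg/kg/min; vehicle 0.3% DMSO). Read-outs: incidence of occlusion, time to occlusion, thrombin time, aPTT (s) and plasma level (µM).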

[27] = Vd (5 mg/kg) was determined in rhesus (in vivo); type: ADME, organism-based, Macaca mulatta; conditions: rhesus monkey; how it was run: as §5
[28] = Maximum plasma concentration (Cmax) in rat (in vivo) at a dose of 10 mg/kg; type: ADME, organism-based; parameters: dose 10 mg/kg; how it was run: as §4
[29] = Oral bioavailability (5 mg/kg) was determined in rhesus; conditions: Macaca mulatta, rhesus monkey, in vivo
[30] = Half life period after intravenous administration (10 mg/kg) was determined in rat (in vivo); type: ADME, organism-based

Structure (SMILES) | Cmax [1] [nM] | logP [3] | half-life [5] [h] | Ki (Prothrombin) [nM] | Concentration (Homo sapiens [2]) [µM] | Ratio (Homo sapiens [4]) | further results
O=C(Cn1c(Cl)cnc(NCC(F)(F)c2cccc[n+]2[O-])c1=O)NCc1ccccc1OC(F)F | 2030 | 1.63 | 2.8 | 3 | 0.69 | 0 | 
O=C(Cn1c(Cl)cnc(NCC(F)(F)c2cccc[n+]2[O-])c1=O)NCc1ncccc1F | 1780 | 0.19 | 2.5 | 3.1 | 0.54 | 6.5 | half-life [6]: 2.9 h; fraction unbound [7]: 0.2; bioavailability [8]: 83%; clearance [9]: 4.91 mL/min/kg; fraction unbound [10]: 0.3; Vd [11]: 1.13 L/kg
O=C(Cn1c(Cl)cnc(NCC(F)(F)c2cccc[n+]2[O-])c1=O)NCc1ccccc1C(F)(F)F |  | 2.24 | 3.7 | 3.6 | 0.93 | 0.05 | Cmax ([12]; 0.5 mg/kg): 1430 nM
CCOc1ccccc1CNC(=O)Cn1c(Cl)cnc(NCC(F)(F)c2cccc[n+]2[O-])c1=O | 770 | 1.91 | 1.2 | 5.2 | 0.87 | 0.08 | 
O=C(Cn1c(Cl)cnc(NCC(F)(F)c2cccc[n+]2[O-])c1=O)NCc1ncccc1Cl |  | 0.75 | 5.5 | 2.9 | 0.47 | 1.3 | half-life [6]: 6 h; fraction unbound [7]: 0.5; Cmax ([12]; 0.7 mg/kg): 1090 nM; clearance [9]: 3.03 mL/min/kg; fraction unbound [10]: 0.59; Vd [11]: 1.17 L/kg
O=C(Cn1c(Cl)cnc(NCC(F)(F)c2cccc[n+]2[O-])c1=O)NCc1cccc(OC(F)F)c1 | 120 | 1.73 | 4.8 | 7 | 0.97 | 0.54 | 
Cc1ccccc1CNC(=O)Cn1c(Cl)cnc(NCC(F)(F)c2cccc[n+]2[O-])c1=O | 1760 | 1.74 | 3.6 |  | 0.77 |  | 
O=C(Cn1c(Cl)cnc(NCC(F)(F)c2cccc[n+]2[O-])c1=O)NCc1ccccc1 | 3200 | 1.23 | 6.3 | 7 | 0.94 | 1.3 | 
O=C(Cn1c(Cl)cnc(NCC(F)(F)c2cccc[n+]2[O-])c1=O)NCc1ccccc1OC(F)(F)F | 1670 | 2.34 | 3 | 2.4 | 0.81 | 0 | 
O=C(Cn1c(Cl)cnc(NCC(F)(F)c2cccc[n+]2[O-])c1=O)NCc1ccccc1Cl | 700 | 1.89 | 2.9 | 2.5 | 0.54 | 0.15 | 
O=C(Cn1c(Cl)cnc(NCC(F)(F)c2cccc[n+]2[O-])c1=O)NCc1cc(F)ccc1F | 2290 | Not Active | 3.9 | 2.4 | 0.43 | 0.05 | 
O=C(Cn1c(Cl)cnc(NCC(F)(F)c2ccccn2)c1=O)NCc1ncccc1F [DPOC-4088] |  |  |  |  | 0.78 |  | half-life [6]: 4.5 h; fraction unbound [7]: 0.67; clearance [9]: 2.2 mL/min/kg; fraction unbound [10]: 0.86; Vd [11]: 0.62 L/kg
COc1ccccc1CNC(=O)Cn1c(Cl)cnc(NCC(F)(F)c2cccc[n+]2[O-])c1=O |  | 1.36 | 3.8 | 3 | 0.56 | 0.44 | Cmax ([12]; 0.5 mg/kg): 2480 nM
O=C(Cn1c(Cl)cnc(NCC(F)(F)c2ccccn2)c1=O)NCc1ccccc1F | 17 |  |  | 4.8 | 1.24 |  | 
O=C(Cn1c(Cl)cnc(NCC(F)(F)c2cccc[n+]2[O-])c1=O)NCc1cccc(F)c1 |  | Not Active | 4.1 | 7.3 | 0.86 | 0.71 | Cmax ([12]; 0.5 mg/kg): 1370 nM
O=C(Cn1c(Cl)cnc(NCC(F)(F)c2cccc[n+]2[O-])c1=O)NCc1ccc(F)c(Cl)c1 | 420 | 1.98 | 2.4 | 3.6 | 0.78 | 0 | 
O=C(Cn1c(Cl)cnc(NCC(F)(F)c2cccc[n+]2[O-])c1=O)NCc1ccccc1F | 3500 | 1.39 | 4.9 |  | 0.4 |  | Cmax [13]: 1050 nM; APTT (Rattus norvegicus [14]): 22.6 s; half-life [15]: 1.1 h; clearance [16]: 1.55 mL/min/kg; Vd [17]: 0.93 L/kg; Vd [18]: 0.49 L/kg; bioavailability [19]: 52%; half-life [20]: 6.3 h; clearance [21]: 43 mL/min/kg; bioavailability [22]: 40%; Cmax [23]: 3280 nM; clearance [24]: 19 mL/min/kg; TT (Rattus norvegicus [25]): 59.3 s; TTO (Rattus norvegicus [26]): 15; Vd [27]: 1.5 L/kg; Cmax [28]: 1940 nM; bioavailability [29]: 21%; half-life [30]: 0.43 h

Second part, led by results:

Cmax [1] [nM] | logP [3] | half-life [5] [h] | Ki (Prothrombin) [nM] | Structure (SMILES) | Concentration (Homo sapiens [2]) [µM] | Ratio (Homo sapiens [4]) | further results
1510 | 1.42 | 3.5 | 1.1 | O=C(Cn1c(Cl)cnc(NCC(F)(F)c2cccc[n+]2[O-])c1=O)NCc1c(F)ccc(F)c1F | 0.31 | 0.04 | 
110 | 2.61 | 2.1 | 0.087 | O=C(Cn1c(Cl)cnc(NCC(F)(F)c2cccc[n+]2[O-])c1=O)NCc1cc(Cl)ccc1Cl | 0.39 | 1.04 | 
1220 | 1.31 | 2.8 | 1.2 | COc1cccc(CNC(=O)Cn2c(Cl)cnc(NCC(F)(F)c3cccc[n+]3[O-])c2=O)c1 | 0.43 | 0.71 | 
1010 | 2.11 | 3.6 | 0.19 | O=C(Cn1c(Cl)cnc(NCC(F)(F)c2cccc[n+]2[O-])c1=O)NCc1cccc(Br)c1 | 0.28 | 0.14 | 
210 | 1.23 | 6.2 | 0.85 | O=C(Cn1c(Cl)cnc(NCC(F)(F)c2cccc[n+]2[O-])c1=O)NCc1c(F)cccc1F | 0.33 | 3.4 | 
2290 | 1.93 | 2.5 | 1.8 | O=C(Cn1c(Cl)cnc(NCC(F)(F)c2cccc[n+]2[O-])c1=O)NCc1ccccc1OCC(F)(F)F | 0.58 | 0 | 
 | Not Active | 2.6 | 0.26 | O=C(Cn1c(Cl)cnc(NCC(F)(F)c2cccc[n+]2[O-])c1=O)NCc1cccc(Cl)c1 | 0.23 | 0 | Cmax ([12]; 0.5 mg/kg): 1910 nM
290 | 2.14 | 2.5 | 2 | O=C(Cn1c(Cl)cnc(NCC(F)(F)c2cccc[n+]2[O-])c1=O)NCc1cccc(Cl)c1Cl | 0.88 | 0.39 | 
 | 1.89 | 2.4 | 1.3 | O=C(Cn1c(Cl)cnc(NCC(F)(F)c2cccc[n+]2[O-])c1=O)NCc1c(F)cccc1C(F)(F)F | 0.88 | 0 | Cmax ([12]; 0.7 mg/kg): 70 nM
480 | Not Active | 2.1 | 0.16 | O=C(Cn1c(Cl)cnc(NCC(F)(F)c2cccc[n+]2[O-])c1=O)NCc1cc(Cl)ccc1F | 0.31 | 0 | 
2190 | 1.81 | 1.1 | 0.8 | Cc1cccc(CNC(=O)Cn2c(Cl)cnc(NCC(F)(F)c3cccc[n+]3[O-])c2=O)c1 | 0.3 | 0.58 | 
990 | 1.99 | 2.8 | 1.7 | O=C(Cn1c(Cl)cnc(NCC(F)(F)c2cccc[n+]2[O-])c1=O)NCc1cc(F)ccc1C(F)(F)F | 0.63 | 0 | 
